Changes are numbered by the printed parent chain.
Tests used:
Conditions in all cases: stereoisomer not certain
OR52A5 (Homo sapiens) = target: T1, OR52A5 (Homo sapiens) (UniProt Q9H2C5)
T1 sequence (whole entry): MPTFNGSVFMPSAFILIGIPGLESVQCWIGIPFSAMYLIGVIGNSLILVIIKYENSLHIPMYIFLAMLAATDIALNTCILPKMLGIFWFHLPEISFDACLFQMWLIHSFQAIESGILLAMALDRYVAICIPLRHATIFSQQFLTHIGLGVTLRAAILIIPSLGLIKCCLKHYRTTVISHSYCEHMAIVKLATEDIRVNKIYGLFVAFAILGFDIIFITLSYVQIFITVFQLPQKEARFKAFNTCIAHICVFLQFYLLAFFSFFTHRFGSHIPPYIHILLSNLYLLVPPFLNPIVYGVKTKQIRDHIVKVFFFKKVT
Outline: (§1)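 Each entry records the cell line, G-protein, co-transfected protein and tags used. Methods varied with the source, often transient luciferase assays in mammalian cell lines. A receptor–molecule pair is called responsive (active) if the original authors judged its signal statistically different from baseline and non-responsive (inactive) otherwise.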

OR52B2 (Homo sapiens) = target: T2, OR52B2 (Homo sapiens) (UniProt Q96RD2)
T2 sequence (whole entry): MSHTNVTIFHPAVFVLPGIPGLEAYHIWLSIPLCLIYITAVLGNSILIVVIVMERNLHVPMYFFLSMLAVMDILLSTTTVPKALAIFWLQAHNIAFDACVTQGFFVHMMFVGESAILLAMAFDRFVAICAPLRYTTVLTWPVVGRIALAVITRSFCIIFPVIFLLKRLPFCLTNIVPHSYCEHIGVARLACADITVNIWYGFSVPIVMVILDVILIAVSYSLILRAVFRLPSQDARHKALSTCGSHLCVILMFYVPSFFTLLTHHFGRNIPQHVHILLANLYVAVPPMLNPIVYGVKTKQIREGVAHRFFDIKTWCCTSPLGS
Outline: as §1

OR52B4 (Homo sapiens) = target: T3, OR52B4 (Homo sapiens) (UniProt Q8NGK2)
T3 sequence (whole entry): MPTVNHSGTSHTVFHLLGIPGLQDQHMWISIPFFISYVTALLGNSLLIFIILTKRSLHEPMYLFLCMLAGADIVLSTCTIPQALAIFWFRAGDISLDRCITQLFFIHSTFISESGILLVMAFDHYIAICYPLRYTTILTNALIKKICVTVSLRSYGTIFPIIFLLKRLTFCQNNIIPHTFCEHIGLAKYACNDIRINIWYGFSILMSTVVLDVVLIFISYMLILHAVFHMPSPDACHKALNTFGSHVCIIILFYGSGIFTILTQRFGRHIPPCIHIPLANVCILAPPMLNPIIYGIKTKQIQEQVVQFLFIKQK
Outline: as §1

OR52B6 (Homo sapiens) = target: T4, OR52B6 (Homo sapiens) (UniProt Q8NGF0)
T4 sequence (whole entry): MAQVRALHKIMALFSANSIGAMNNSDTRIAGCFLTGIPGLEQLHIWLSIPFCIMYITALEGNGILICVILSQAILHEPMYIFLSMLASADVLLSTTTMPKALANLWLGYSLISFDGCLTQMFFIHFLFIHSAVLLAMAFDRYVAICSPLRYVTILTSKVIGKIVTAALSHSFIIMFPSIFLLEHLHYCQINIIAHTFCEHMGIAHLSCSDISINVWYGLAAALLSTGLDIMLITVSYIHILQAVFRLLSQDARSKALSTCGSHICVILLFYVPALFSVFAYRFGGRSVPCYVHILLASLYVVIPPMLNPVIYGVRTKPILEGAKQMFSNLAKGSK
Outline: as §1

OR52D1 (Homo sapiens) = target: T5, OR52D1 (Homo sapiens) (UniProt Q9H346)
T5 sequence (whole entry): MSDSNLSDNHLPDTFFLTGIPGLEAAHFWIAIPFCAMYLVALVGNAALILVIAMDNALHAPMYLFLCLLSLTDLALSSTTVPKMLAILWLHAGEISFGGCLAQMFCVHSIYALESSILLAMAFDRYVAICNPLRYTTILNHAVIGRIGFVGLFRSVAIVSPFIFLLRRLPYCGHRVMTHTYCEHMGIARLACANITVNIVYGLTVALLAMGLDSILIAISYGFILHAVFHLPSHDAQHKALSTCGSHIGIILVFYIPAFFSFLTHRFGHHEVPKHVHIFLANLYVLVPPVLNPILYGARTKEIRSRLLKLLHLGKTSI
Outline: as §1

OR52E2 (Homo sapiens) = OR52E2 (Homo sapiens) (UniProt Q8NGJ4)
Outline: as §1

OR52E4 (Homo sapiens) = OR52E4 (Homo sapiens) (UniProt Q8NGH9)
Outline: as §1

OR52E5 (Homo sapiens) = OR52E5 (Homo sapiens) (UniProt Q8NH55)
Outline: as §1

OR52E6 (Homo sapiens) = OR52E6 (Homo sapiens) (UniProt Q96RD3)
Outline: as §1

OR52I1 (Homo sapiens) = target: T6, OR52I1 (Homo sapiens) (UniProt Q8NGK6)
T6 sequence (whole entry): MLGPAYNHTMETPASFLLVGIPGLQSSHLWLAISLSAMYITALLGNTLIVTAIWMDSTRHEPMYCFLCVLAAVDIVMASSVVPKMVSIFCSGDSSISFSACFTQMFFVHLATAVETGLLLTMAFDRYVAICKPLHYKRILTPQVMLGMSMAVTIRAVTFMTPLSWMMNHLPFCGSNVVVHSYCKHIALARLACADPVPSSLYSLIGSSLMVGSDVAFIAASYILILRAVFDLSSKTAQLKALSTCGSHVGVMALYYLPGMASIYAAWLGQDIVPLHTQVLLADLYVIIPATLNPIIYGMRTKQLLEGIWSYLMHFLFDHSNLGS
Outline: as §1

OR52I2 (Homo sapiens) = target: T7, OR52I2 (Homo sapiens) (UniProt Q8NH67)
T7 sequence (whole entry): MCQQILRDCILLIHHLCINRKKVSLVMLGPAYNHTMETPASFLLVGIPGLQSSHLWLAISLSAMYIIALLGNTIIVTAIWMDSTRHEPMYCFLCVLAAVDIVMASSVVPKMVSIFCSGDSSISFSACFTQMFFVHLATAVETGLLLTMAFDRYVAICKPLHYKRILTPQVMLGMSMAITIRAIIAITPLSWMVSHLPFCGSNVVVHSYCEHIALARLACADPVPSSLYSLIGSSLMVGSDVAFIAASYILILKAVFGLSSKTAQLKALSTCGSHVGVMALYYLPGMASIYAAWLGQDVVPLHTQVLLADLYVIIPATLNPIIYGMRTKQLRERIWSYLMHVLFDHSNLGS
Outline: as §1

OR52J3 (Homo sapiens) = OR52J3 (Homo sapiens) (UniProt Q8NH60)
Outline: as §1

OR52K1 (Homo sapiens) = target: T8, OR52K1 (Homo sapiens) (UniProt Q8NGK4)
T8 sequence (whole entry): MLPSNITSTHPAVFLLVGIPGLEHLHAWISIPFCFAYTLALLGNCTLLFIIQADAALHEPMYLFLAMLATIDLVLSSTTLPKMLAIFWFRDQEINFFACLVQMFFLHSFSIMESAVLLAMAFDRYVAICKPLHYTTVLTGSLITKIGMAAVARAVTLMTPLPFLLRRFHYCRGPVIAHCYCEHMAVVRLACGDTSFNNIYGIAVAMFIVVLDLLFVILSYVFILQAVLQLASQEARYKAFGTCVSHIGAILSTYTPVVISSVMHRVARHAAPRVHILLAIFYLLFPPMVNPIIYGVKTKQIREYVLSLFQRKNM
Outline: as §1

OR52K2 (Homo sapiens) = target: T9, OR52K2 (Homo sapiens) (UniProt Q8NGK3)
T9 sequence (whole entry): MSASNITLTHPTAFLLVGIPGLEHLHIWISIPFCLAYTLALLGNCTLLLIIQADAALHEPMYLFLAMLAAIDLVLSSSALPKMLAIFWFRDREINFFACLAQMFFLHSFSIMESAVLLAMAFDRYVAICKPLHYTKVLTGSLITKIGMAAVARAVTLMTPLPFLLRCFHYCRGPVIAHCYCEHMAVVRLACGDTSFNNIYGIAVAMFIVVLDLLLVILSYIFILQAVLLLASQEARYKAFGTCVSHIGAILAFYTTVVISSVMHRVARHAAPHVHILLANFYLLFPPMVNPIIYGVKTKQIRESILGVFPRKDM
Outline: as §1

OR52L1 (Homo sapiens) [1] = target: T10, OR52L1 (Homo sapiens) (UniProt Q8NGH7)
T10 sequence (whole entry): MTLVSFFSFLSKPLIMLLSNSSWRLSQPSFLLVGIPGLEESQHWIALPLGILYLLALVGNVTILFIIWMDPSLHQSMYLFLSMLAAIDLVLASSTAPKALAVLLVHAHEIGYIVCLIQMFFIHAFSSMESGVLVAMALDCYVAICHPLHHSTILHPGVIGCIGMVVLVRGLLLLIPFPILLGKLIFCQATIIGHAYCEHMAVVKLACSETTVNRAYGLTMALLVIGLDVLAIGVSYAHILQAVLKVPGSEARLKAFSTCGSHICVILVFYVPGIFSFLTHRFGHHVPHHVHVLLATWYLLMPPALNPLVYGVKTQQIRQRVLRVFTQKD
Outline: as §1

OR52M1 (Homo sapiens) = target: T11, OR52M1 (Homo sapiens) (UniProt Q8NGK5)
T11 sequence (whole entry): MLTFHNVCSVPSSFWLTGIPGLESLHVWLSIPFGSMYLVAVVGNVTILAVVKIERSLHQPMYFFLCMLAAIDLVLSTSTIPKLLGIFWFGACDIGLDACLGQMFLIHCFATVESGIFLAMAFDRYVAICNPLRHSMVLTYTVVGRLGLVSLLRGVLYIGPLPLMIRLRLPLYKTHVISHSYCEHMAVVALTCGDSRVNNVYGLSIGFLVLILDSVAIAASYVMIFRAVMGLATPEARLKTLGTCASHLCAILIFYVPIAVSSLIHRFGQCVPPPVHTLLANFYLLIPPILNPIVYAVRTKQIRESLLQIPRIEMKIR
Outline: as §1

OR52N1 (Homo sapiens) = target: T12, OR52N1 (Homo sapiens) (UniProt Q8NH53)
T12 sequence (whole entry): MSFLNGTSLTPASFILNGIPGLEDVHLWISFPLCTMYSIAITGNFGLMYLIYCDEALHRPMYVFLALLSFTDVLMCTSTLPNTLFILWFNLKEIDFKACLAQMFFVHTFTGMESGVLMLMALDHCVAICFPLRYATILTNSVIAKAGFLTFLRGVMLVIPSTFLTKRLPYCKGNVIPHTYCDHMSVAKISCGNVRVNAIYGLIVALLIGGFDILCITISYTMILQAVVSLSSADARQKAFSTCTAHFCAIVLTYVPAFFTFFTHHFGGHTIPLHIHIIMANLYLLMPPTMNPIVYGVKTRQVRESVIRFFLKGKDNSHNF
Outline: as §1

OR52N2 (Homo sapiens) = target: T13, OR52N2 (Homo sapiens) (UniProt Q8NGI0)
T13 sequence (whole entry): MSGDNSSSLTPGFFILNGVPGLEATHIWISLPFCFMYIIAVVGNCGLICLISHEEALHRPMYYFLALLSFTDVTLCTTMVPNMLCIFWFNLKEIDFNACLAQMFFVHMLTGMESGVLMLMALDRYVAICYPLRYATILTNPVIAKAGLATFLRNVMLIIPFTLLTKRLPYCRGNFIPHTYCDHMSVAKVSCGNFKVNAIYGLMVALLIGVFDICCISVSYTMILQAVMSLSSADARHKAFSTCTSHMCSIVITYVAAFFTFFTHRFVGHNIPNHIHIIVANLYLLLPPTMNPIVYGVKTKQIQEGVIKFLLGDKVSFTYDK
Outline: as §1

OR52E1 (Homo sapiens) = OR52E1 (Homo sapiens) (UniProt Q8NGJ3)
Outline: as §1

OR52L1 (Homo sapiens) [2] = target: T14, OR52L1 (Homo sapiens) (UniProt Q8NGH7); remark: listed apart in the source
T14 sequence (whole entry): T10 sequence (whole entry) with C140R, C161R, K183T, W297R
Outline: as §1

Measured: odorant receptor agonist call

Chain of OR52E4 (Homo sapiens) (Q8NGH9 whole entry): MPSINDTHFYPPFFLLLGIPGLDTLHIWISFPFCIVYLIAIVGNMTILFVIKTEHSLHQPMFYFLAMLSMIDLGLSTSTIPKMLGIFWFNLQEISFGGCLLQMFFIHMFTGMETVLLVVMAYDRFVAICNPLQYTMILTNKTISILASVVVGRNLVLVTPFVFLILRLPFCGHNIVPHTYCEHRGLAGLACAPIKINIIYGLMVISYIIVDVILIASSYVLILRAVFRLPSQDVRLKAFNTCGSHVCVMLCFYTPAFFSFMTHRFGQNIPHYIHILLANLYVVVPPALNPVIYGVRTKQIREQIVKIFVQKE
Chain of OR52E1 (Homo sapiens) (Q8NGJ3 whole entry): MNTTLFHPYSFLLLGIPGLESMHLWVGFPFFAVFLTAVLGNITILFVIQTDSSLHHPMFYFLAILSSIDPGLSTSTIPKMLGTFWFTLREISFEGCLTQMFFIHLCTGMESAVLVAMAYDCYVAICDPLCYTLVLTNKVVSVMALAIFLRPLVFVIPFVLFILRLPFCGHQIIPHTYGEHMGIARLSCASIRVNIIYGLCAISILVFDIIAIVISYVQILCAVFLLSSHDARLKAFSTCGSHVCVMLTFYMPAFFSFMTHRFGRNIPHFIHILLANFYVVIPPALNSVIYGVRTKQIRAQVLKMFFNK
Chain of OR52E2 (Homo sapiens) (Q8NGJ4 whole entry): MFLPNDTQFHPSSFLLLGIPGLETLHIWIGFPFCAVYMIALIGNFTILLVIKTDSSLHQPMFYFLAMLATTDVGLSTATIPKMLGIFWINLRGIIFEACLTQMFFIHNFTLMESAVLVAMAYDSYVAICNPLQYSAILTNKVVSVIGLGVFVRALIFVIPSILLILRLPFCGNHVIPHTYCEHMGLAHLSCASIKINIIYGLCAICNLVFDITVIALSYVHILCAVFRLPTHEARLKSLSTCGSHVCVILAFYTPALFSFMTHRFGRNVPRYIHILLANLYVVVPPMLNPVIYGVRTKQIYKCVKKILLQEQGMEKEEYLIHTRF
Chain of OR52J3 (Homo sapiens) (Q8NH60 whole entry): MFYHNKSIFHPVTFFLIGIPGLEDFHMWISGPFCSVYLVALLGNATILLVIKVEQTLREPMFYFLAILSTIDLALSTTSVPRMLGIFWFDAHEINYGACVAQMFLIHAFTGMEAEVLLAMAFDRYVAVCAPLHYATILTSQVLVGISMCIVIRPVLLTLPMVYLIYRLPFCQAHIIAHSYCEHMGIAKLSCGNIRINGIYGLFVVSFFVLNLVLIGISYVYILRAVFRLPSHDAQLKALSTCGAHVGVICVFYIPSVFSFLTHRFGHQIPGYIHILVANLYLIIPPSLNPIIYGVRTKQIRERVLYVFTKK
Chain of OR52E5 (Homo sapiens) (Q8NH55 whole entry): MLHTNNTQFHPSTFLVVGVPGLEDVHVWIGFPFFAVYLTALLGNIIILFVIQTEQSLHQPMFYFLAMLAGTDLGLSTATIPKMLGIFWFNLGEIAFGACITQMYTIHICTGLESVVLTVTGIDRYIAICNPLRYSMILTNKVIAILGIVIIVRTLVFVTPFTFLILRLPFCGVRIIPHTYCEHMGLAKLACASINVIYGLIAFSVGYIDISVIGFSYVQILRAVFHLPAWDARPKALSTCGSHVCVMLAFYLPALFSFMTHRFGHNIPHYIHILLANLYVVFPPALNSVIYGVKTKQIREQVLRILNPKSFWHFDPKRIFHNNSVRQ
Chain of OR52E6 (Homo sapiens) (Q96RD3 whole entry): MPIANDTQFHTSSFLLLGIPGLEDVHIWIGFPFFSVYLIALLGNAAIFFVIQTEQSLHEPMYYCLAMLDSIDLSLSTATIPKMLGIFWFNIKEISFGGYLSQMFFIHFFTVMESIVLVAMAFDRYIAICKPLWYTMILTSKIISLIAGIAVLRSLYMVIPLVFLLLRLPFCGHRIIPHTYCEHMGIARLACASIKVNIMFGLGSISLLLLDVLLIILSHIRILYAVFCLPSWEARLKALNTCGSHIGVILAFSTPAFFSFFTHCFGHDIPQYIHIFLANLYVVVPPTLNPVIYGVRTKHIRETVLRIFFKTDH

CCCCCC(S)C(C)CO (stereo unspecified)
not listed: OR52E1 (Homo sapiens) | OR52L1 (Homo sapiens) [2]
inactive: all other assays above

CCCCCCC1CCC(=O)O1 (stereo unspecified)
inactive: OR52D1 (Homo sapiens)

CCCCCC1CCCC(=O)O1 (stereo unspecified)
active: OR52D1 (Homo sapiens) | OR52K1 (Homo sapiens) | OR52L1 (Homo sapiens) [1] | OR52M1 (Homo sapiens)
not listed: OR52E1 (Homo sapiens) | OR52L1 (Homo sapiens) [2]
inactive: all other assays above

CCCCCC(=O)CC
active: OR52D1 (Homo sapiens)

O=C(O)C=Cc1ccccc1
active: OR52D1 (Homo sapiens)

CC(CO)CS (stereo unspecified)
not listed: OR52E1 (Homo sapiens) | OR52L1 (Homo sapiens) [2]
inactive: all other assays above

CC1CCCCCCCCCCCCC(=O)C1 (stereo unspecified)
not listed: OR52L1 (Homo sapiens) [2]
inactive: all other assays above

CCC1OC(=O)C(O)=C1C (stereo unspecified)
not listed: OR52E5 (Homo sapiens) | OR52L1 (Homo sapiens) [1]
inactive: all other assays above

CC(=O)C=CC1=C(C)CCCC1(C)C
active: OR52D1 (Homo sapiens)

CC1=NC(C)C(C)S1 (stereo unspecified)
not listed: OR52E5 (Homo sapiens) | OR52L1 (Homo sapiens) [1]
inactive: all other assays above

CC1=C(O)C(=O)OC1C (stereo unspecified)
not listed: OR52E5 (Homo sapiens) | OR52L1 (Homo sapiens) [1]
inactive: all other assays above

CCCCCC(=O)C(C)C(C)=O (stereo unspecified)
not listed: OR52E1 (Homo sapiens) | OR52L1 (Homo sapiens) [2]
inactive: all other assays above

CCCCCCC(C)=O
inactive: OR52D1 (Homo sapiens)

CCCCCCCC(C)O (stereo unspecified)
active: OR52D1 (Homo sapiens)

— the M2OR odorant receptor database
